Data as given in ChEMBL document CHEMBL2424574, “Structure-activity relationships and pharmacophore model of a noncompetitive pyrazoline containing class of GluN2C/GluN2D selective antagonists” (J Med Chem, 2013).
Active and inactive are the calls of the source. The calls are words filed in the database; no cut-off is given here.

Key:
[1] = tested on: MDCK; test: Apparent permeability across apical to basolateral side in dog MDCK cells expressing MDR1 at 5 uM after 120 mins by LC-MS/MS analysis; type: ADME, cell-based, Canis lupus familiaris; conditions: 2 h
In short: (§1)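 MDR1-MDCK monolayers grown to confluence on collagen-coated polycarbonate membranes. Assay buffer was HBSS with 10 mM HEPES and 15 mM glucose, pH 7.4, and the receiver side also held 1% BSA. Monolayers were dosed apically (A-to-B) or basolaterally (B-to-A) at 5 μM, 37 °C, 5% CO2. Donor and receiver were sampled at 120 min, in duplicate, by LC-MS/MS (ESI). Papp and percent recovery were calculated from receiver/donor concentrations.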

[2] = Aqueous solubility in DMSO buffer by nephelometric analysis; type: physicochemical; conditions: oocyte recording buffer; in the assay text read “oocyte recording buffer” for “DMSO buffer”
In short: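 Solubility measured by nephelometry in oocyte recording buffer: 90 mM NaCl, 1 KCl, 0.5 BaCl2, 0.005 EDTA, 10 HEPES, pH 7.4.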

[3] = molecular target: Histamine H2 receptor (Homo sapiens, UniProt P25021); test: Inhibition of histamine H2 receptor (unknown origin)
In short: (§2)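 Radioligand panel screening was run through the NIMH Psychoactive Drug Screening Program with compounds at 5 µM.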

[4] = tested on: MDCK; test: Apparent permeability across basolateral to apical side in dog MDCK cells expressing MDR1 at 5 uM after 120 mins by LC-MS/MS analysis; type: ADME, cell-based, Canis lupus familiaris; conditions: 2 h; in short: as §1
[5] = molecular target: T1, Ionotropic glutamate receptor NMDA 1/2D (Homo sapiens) (UniProt Q05586+O15399); conditions: Oocyte, 1 uM
[6] = molecular target: T1, Ionotropic glutamate receptor NMDA 1/2D (Homo sapiens); conditions: Oocyte, 1 uM; remark: listed apart in the source
[7] = molecular target: Mu-type opioid receptor (Homo sapiens, UniProt P35372); test: Inhibition of mu-type opioid receptor (unknown origin); in short: as §2
[8] = species: Homo sapiens; test: Inhibition of GluN2D receptor A752V mutant (unknown origin)

Histamine H2 receptor, sequence (P25021 whole entry): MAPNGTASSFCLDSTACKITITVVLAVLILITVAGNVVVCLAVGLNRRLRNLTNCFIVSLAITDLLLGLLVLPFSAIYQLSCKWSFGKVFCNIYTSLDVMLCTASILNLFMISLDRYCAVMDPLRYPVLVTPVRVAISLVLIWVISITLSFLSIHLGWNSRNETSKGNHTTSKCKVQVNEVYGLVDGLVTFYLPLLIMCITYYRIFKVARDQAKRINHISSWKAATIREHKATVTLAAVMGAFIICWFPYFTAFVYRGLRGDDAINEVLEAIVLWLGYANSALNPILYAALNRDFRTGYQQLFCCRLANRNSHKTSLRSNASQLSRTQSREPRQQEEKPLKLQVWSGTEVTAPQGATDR
Mu-type opioid receptor, sequence (P35372 whole entry): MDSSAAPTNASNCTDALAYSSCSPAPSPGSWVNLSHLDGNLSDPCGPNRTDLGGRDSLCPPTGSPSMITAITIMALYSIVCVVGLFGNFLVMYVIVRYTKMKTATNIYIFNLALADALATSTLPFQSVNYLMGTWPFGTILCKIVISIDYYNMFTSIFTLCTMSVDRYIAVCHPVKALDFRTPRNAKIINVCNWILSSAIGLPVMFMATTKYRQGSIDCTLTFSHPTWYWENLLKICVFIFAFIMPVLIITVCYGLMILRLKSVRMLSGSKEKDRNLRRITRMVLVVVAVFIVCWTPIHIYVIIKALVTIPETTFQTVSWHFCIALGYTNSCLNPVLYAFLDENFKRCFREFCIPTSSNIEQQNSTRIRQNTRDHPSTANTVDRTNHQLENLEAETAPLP

SMILES: O=C(O)CCC(=O)N1N=C(c2c(-c3ccc(Cl)cc3)c3ccccc3[nH]c2=O)CC1c1ccc(Cl)cc1 (racemic)
- Papp [1]: 4.7 nm/s
- solubility kinetic [2]: > 80 µM
- Ki [3]: > 10 µM
- Papp [4]: 256 nm/s

SMILES: O=C(O)/C=C/C(=O)N1N=C(c2c(-c3ccc(Br)cc3)c3ccccc3[nH]c2=O)CC1c1ccc(Cl)cc1 (racemic)
- residual activity [5]: 3.1%
- residual activity [6]: 4.9%
- Ki [7]: > 10 µM
- inhibition [8]: inactive
